Measured values collected from several papers.
Compare with care: the assays were run in different laboratories.
Target: Serine/threonine-protein kinase MARK2 (MARK2, Homo sapiens, UniProt Q7KZI7)
Observed: enzyme activity
Mode: inhibitor

SMILES	test	setting	remaining activity [%]
NS(=O)(=O)c1ccc(CNc2nc(Nc3cccc(NC(=O)N4CCCC4)c3)ncc2Br)cc1	radiometric	1 µM	57
Oc1cccc(-c2nc(N3CCOCC3)c3oc4ncccc4c3n2)c1		10 µM	107
CCCOc1ccc(OC)c(F)c1C(=O)c1ccc(C(=O)N[C@@H]2CNC[C@H]2NC(=O)c2ccc3[nH]ncc3c2)cc1		10 µM	33
O=C(Nc1cnn(-c2csc(C(=O)NC3COC3)c2)c1)Nc1c(F)cccc1Cl		5 µM	90.7
CN1CCc2cc(Nc3ncc(C4CC4)c(NCCCNC(=O)C4CCC4)n3)ccc2C1	radiometric	1 µM	3
Cc1sc(C(=O)NC2COC2)cc1-n1cc(NC(=O)Nc2c(F)cccc2Cl)cn1		10 µM	99.8
Cc1cnc(NC2CCOCC2)nc1-n1cnc(C(=O)NC(CN)c2cc(F)cc(Cl)c2)c1 (centres unmarked)	radiometric	1 µM	45
CCN(CC)c1ccc(C2=NNC(=O)CC2C)cc1[N+](=O)[O-] (centres unmarked)		10 µM	90
CC(C)(O)[C@H]1CC[C@H](Nc2ccc3ncc(-c4cccc(C(F)(F)F)c4)n3n2)CC1		1 µM	101
COc1cc(Nc2cnc(C#N)c(O[C@H](C)CN(C)C)n2)ncc1-c1cnn(C)c1	radiometric	1 µM	111
Cc1nn(CC(F)(F)F)cc1Nc1ncc(C2CC2)c(NCCc2c[nH]cn2)n1	radiometric	1 µM	90
COc1cc(Cl)c(C(=O)N[C@@H](CN[C@H]2CC[C@@H](N)CC2)Cc2ccc(C#N)cc2)cc1-c1ccc(CN[C@H](C)c2ccc(C)cc2)o1		1 µM	98
Cc1nn(CC(F)(F)F)cc1Nc1ncc(Br)c(NCc2ccc(S(N)(=O)=O)cc2)n1	radiometric	1 µM	89
CC(C)(C)c1nc(-c2cccc(NS(=O)(=O)c3c(F)cccc3F)c2F)c(-c2ccnc(N)n2)s1	radiometric	1 µM	94
Cc1nn(CC(F)(F)F)cc1Nc1ncc(Br)c(NCCCNC(=O)C2CCC2)n1	radiometric	1 µM	19
CC(C)(C)c1nc2c(s1)c1nc(N)ncc1c1ccc(NS(=O)(=O)c3c(F)cccc3F)c(F)c12	radiometric	1 µM	92
Cn1c(=O)n(-c2ccc(C(C)(C)C#N)cc2)c2c3cc(-c4cnc5ccccc5c4)ccc3ncc21		10 µM	86
